Assay results collected from several papers.
Compare with care: the assays were run in different laboratories.
Cell line: A549
Effect on: cell growth or viability

| Compound | technique | time | IC50 |
| --- | --- | --- | --- |
| CC(C)CNC(=S)N/N=C/c1cccc2cc3ccccc3nc12 | MTT | 48 h | > 50 µM |
| O=C(Nc1ccc(-c2ccc3ncn(Cc4ccccc4)c(=O)c3c2)cn1)c1ccc(F)cc1 | CCK-8 | 72 h | > 10 µM |
| CC(=O)O[C@H]1C(=O)[C@@]2(C)[C@H]([C@H](OC(=O)c3ccccc3)[C@]3(O)C[C@H](OC(=O)[C@H](O)[C@@H](NC(=O)c4ccccc4)c4ccccc4)C(C)=C1C3(C)C)[C@]1(OC(C)=O)CO[C@@H]1C[C@@H]2O | MTT | 72 h | 0.64 µM |
| OC1CCN(c2ccc(/C=N/NC(=S)NCCc3ccccc3)cc2)CC1 | MTT | 24 h | 1.33 µM |
| CCCCNC(=O)Nc1nc2cc(-c3ccc4ncn(Cc5ccccc5)c(=O)c4c3)ccc2s1 | MTT | 72 h | 6.27 µM |
| C/C(=N\C(=N)/N=C(\C)c1c(O)c2ccccc2oc1=O)c1c(O)c2ccccc2oc1=O | MTT | 48 h | 66 µM |
| CCCn1cnc2ccc(-c3ccc(NC(=O)CC4CCC4)nc3)cc2c1=O | CCK-8 | 72 h | > 10 µM |
| O=C(Cn1cc(COc2ncnc3[nH]cnc23)nn1)NCc1ccc(Cl)cc1 | MTT | – | 15.3 µM |
| O=C(N[C@@H](CSCc1ccc([N+](=O)[O-])cc1)C(=O)NO)c1ccccc1 | MTT | 48 h | 48.2 µM |
| CCCCn1cnc2ccc(-c3ccc(NC(=O)Nc4ccc(CC)cc4)nc3)cc2c1=O | CCK-8 | 72 h | > 10 µM |
| COc1cccc(NC(=O)Nc2nc3cc(-c4ccc5ncn(Cc6ccccc6)c(=O)c5c4)ccc3s2)c1 | MTT | 72 h | 3.39 µM |
| CC(C)[C@@H]1NC(=O)[C@@H](CCCNC(=N)N)NC(=O)[C@H]([C@@H](C)O)NC(=O)[C@@H](CCCN)NC(=O)[C@H](Cc2ccccc2)NC(=O)[C@@H](Cc2ccccc2)NC1=O | ATP luminescence | 72 h | > 100 µM |
| C(=N\Nc1cc(N/N=C/c2cccc3cccnc23)nc(-c2ccccc2)n1)/c1cccc2cccnc12 | MTT | 48 h | 12.6 µM |
| CCCCn1cnc2ccc(-c3ccc(NC(=O)Nc4ccc(Cl)cc4)nc3)cc2c1=O | CCK-8 | 72 h | > 10 µM |
| COc1ccccc1CNc1ccc(C(=O)O)cc1 | resazurin | 72 h | > 100 µM |
| NS(=O)(=O)c1ccc(-n2nc(C(=O)NN3C(=O)CCC3=O)cc2-c2ccccc2)cc1 | fluorescence | 48 h | 24 µM |
| CCCn1cnc2ccc(-c3ccc4sc(NC(=O)Nc5ccc(F)cc5)nc4c3)cc2c1=O | MTT | 72 h | 0.44 µM |
| CCCCC(=O)Nc1cc(C)c(-c2ccc3ncn(CCC)c(=O)c3c2)cn1 | CCK-8 | 72 h | > 10 µM |
| O=C(C=Cc1ccc(OCCCOc2ccc(C=CC(=O)c3cccs3)cc2)cc1)c1cccs1 | MTT | 48 h | 92.4 µM |
| CCCCn1cnc2ccc(-c3ccc(NC(=O)C4CCCC4)nc3)cc2c1=O | CCK-8 | 72 h | 4.58 µM |
| NNc1nc2ccc(Br)cc2c(=O)n1-c1ccccc1 | MTT | 48 h | 53.5 µM |
| CCCn1cnc2ccc(-c3ccc(NC(=O)CNC(C)C)nc3)cc2c1=O | CCK-8 | 72 h | > 10 µM |
| COc1cccc2c1C(=O)c1c(O)c3c(c(O)c1C2=O)C[C@@](O)(C(=O)CO)C[C@@H]3O[C@H]1C[C@H](N)[C@H](O)[C@H](C)O1 | MTT | 24 h | 0.69 mg/L |
